Experimental data reported in ChEMBL document CHEMBL1155929, “3-(4-(6-Fluoroalkoxy-3,4-dihydroisoquinoline-2(1H)-yl)cyclohexyl)-1H-indole-5-carbonitriles for SERT imaging: chemical synthesis, evaluation in vitro and radiofluorination” (Bioorg Med Chem Lett, 2008).

Legend:
[1] = biological target: T1, 5-hydroxytryptamine receptor 1A (Rattus norvegicus, UniProt P19327); assay: Displacement of [3H]8-OH-DPAT from 5HT1A receptor in rat cortical membrane; assay type: cell membranes
T1 sequence (P19327 whole entry): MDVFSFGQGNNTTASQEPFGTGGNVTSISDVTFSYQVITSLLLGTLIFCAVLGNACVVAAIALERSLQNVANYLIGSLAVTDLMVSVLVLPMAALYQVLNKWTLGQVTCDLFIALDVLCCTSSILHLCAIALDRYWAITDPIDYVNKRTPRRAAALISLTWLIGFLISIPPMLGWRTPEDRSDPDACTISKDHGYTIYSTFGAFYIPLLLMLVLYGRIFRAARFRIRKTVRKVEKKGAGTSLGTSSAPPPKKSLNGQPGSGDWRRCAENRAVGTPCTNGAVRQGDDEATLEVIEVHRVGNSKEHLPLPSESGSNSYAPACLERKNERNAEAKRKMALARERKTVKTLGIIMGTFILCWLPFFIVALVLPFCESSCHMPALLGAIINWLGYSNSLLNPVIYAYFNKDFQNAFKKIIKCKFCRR
Method in brief: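 Rat cortical membrane homogenate diluted in 50 mM Tris-HCl pH 7.4, 4 mM CaCl2, 0.1% ascorbic acid. Incubated with 0.3 nM [3H]-8-OH-DPAT and 6-12 test concentrations at 21 °C for 60 min. Nonspecific binding defined with 10 µM serotonin hydrochloride. IC50 from triplicates per experiment, at least three independent experiments; Ki calculated.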

[2] = biological target: T2, Sodium-dependent serotonin transporter (Homo sapiens, UniProt P31645); assay: Ratio of Ki for displacement of [3H]paroxetine to displacement of [3H]citalopram from human SERT expressed in […] cells; assay type: cell-based
Target sequence in this assay (P31645 whole entry, looked up): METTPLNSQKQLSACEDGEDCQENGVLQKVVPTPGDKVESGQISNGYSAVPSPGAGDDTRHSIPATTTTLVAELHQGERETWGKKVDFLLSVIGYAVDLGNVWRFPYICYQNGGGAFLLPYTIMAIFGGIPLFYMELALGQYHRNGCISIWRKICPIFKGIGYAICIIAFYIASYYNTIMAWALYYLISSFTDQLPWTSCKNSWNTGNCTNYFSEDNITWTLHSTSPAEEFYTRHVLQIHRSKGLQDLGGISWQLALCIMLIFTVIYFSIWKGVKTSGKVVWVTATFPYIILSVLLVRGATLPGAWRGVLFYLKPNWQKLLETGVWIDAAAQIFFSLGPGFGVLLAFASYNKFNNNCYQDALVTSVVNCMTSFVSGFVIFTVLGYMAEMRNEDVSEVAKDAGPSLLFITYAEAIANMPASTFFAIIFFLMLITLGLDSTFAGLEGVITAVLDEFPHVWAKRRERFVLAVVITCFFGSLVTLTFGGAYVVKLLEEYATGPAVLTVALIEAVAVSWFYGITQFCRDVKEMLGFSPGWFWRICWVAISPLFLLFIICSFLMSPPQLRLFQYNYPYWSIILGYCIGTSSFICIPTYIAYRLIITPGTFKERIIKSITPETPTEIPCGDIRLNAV

[3] = biological target: T2, Sodium-dependent serotonin transporter; assay: biochemical; assay type: cell-based, HEK293
Target sequence in this assay (P31645 whole entry): as the sequence (P31645 whole entry, looked up) above

[4] = biological target: Sodium-dependent noradrenaline transporter (Homo sapiens, UniProt P23975); assay: Displacement of [3H]nisoxetine from human NET expressed in HEK293 cells; assay type: cell-based
Sequence of Sodium-dependent noradrenaline transporter (P23975 whole entry): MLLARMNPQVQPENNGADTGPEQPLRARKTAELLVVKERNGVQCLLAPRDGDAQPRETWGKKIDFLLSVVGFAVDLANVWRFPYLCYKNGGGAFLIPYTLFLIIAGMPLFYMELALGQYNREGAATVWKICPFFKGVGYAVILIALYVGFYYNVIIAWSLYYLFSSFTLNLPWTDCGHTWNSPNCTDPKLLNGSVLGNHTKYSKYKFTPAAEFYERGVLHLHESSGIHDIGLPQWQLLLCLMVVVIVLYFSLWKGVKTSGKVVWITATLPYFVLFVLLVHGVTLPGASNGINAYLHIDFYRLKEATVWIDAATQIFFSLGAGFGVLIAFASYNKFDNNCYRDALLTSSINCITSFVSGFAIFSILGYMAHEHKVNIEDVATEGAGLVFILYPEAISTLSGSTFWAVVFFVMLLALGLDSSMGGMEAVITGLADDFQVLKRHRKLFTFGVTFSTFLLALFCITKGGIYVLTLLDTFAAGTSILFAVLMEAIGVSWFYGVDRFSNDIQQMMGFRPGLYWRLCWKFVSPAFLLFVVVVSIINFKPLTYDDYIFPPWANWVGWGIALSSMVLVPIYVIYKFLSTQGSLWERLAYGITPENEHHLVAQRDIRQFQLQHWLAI
Method in brief: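 Homogenate of HEK293 cells stably expressing hNET, in 50 mM Tris-HCl pH 7.4, 120 mM NaCl, 5 mM KCl. Incubated with 0.5 nM [3H]nisoxetine (KD 6.77 nM) and 6-12 test concentrations at 21 °C for 60 min. Nonspecific binding with 100 µM protriptyline. IC50 from triplicates per experiment; Ki calculated.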

[5] = biological target: Sodium-dependent dopamine transporter (Homo sapiens, UniProt Q01959); assay: Displacement of [3H]WIN-35428 from human DAT expressed in HEK293 cells; assay type: cell-based
Sequence of Sodium-dependent dopamine transporter (Q01959 whole entry): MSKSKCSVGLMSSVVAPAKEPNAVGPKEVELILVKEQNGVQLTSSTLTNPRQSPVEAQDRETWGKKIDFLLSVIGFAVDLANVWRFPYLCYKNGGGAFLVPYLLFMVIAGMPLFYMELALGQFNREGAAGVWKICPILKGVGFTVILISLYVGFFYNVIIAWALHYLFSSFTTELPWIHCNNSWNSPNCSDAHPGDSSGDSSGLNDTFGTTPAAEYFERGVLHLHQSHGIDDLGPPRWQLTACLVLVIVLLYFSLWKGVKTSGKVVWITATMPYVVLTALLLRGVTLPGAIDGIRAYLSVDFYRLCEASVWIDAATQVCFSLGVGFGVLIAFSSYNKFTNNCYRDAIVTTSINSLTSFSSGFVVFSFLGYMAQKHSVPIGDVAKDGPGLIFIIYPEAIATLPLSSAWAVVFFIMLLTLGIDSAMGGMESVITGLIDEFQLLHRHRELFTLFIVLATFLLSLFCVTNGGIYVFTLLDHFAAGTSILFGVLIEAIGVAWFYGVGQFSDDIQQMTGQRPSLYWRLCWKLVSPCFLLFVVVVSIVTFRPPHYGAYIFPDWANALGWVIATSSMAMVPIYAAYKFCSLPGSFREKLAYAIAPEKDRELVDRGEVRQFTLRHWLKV
Method in brief: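 Homogenate of HEK293 cells stably expressing hDAT, in 50 mM Tris-HCl pH 7.4, 100 mM NaCl. Incubated with 0.5 nM [3H]WIN35,428 (KD 24.1 nM) and 6-12 test concentrations on ice for 120 min. Nonspecific binding with 10 µM GBR12909. IC50 from triplicates per experiment; Ki calculated.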

[6] = biological target: T2, Sodium-dependent serotonin transporter; assay: biochemical; assay type: cell-based, HEK293; remark: listed apart in the source
Target sequence in this assay (P31645 whole entry): as the sequence (P31645 whole entry, looked up) above

[7] = Stability in aqueous sodium hydroxide at 80 degC after 30 mins; assay type: physicochemical; details: buffer, 0.5 h
Method in brief: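 18F tracer held in 0.1 or 1.3 M aqueous NaOH at 80 °C. Analysed by radio-HPLC and TLC.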

[8] = Partition coefficient, log D at pH 7.2 to 7.4 by HPLC Multisorb; assay type: physicochemical; details: octanol/water
Method in brief: (§1)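 HPLC log D on Multisorb RP18-7 or Supelcosil ABZ+ Plus columns. Gradient from 5% MeCN + 20 mM ammonium acetate to 80% MeCN + 20 mM ammonium acetate over 55 min at 1 ml/min. n ≥ 3 per standard or sample.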

[9] = Partition coefficient, log D in phosphate buffer at pH 7.2 to 7.4 by extractive method; assay type: physicochemical; details: octanol/water
Method in brief: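 Batch n-octanol–buffer extraction of the 18F-labelled tracer. Buffers were 50 mM Sørensen phosphate pH 7.2, Dulbecco's PBS pH 7.2, and 30 mM Tris-HCl pH 7.4. n = 3 per buffer system.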

[10] = system: Cortex; assay: Stability in rat cortex at pH 7.2 to 7.4 after 120 mins; assay type: ADME, tissue-based; details: buffer, pH 7.2, 2 h
Method in brief: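 18F tracer incubated at 37 °C in rat cortex homogenate in Tris-HCl, pH 7.2–7.4, for up to 120 min. Sampled every 30 min and analysed by radio-HPLC and TLC.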

[11] = Protein binding in rat plasma by acetonitrile precipitation; assay type: ADME, cell-free; details: read-out: PB (converted)
Method in brief: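 18F tracer incubated in freshly isolated rat plasma (protein 95 mg/ml) for 30 min at 37 °C. Protein precipitated with MeCN and extracted twice. Centrifuged at 2000g for 30 min at room temperature; n = 3.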

[12] = Partition coefficient, log D at pH 7.2 to 7.4 by HPLC Supelcosil; assay type: physicochemical; details: octanol/water; method in brief: as §1

| Ki [1] | fold change (FC) [2] | Ki [3] | Ki [4] | Ki [5] | Ki [6] | Stability [7] | logD [8] | logD [9] | Stability [10] | fraction unbound [11] | chromatographic logD [12] | SMILES |
| --- | --- | --- | --- | --- | --- | --- | --- | --- | --- | --- | --- | --- |
| > 1000 nM | 41.9 | 4.51 nM | 1430 nM | 424 nM | 189 nM | – | – | – | – | – | – | N#Cc1ccc2[nH]cc([C@H]3CC[C@@H](N4CCc5ccccc5C4)CC3)c2c1 |
| 267 nM | 7 | 73.7 nM | 96.7 nM | 462 nM | 518 nM | – | – | – | – | – | – | COc1ccc2c(c1)CCN([C@H]1CC[C@H](c3c[nH]c4ccc(C#N)cc43)CC1)C2 |
| – | – | – | – | – | – | Stable | 3.27 | 2.47 | Stable | 0.973 | 2.54 | N#Cc1ccc2[nH]cc([C@H]3CC[C@@H](N4CCc5cc(OCCC[18F])ccc5C4)CC3)c2c1 |
| 2860 nM | 7.1 | 327 nM | 102 nM | 343 nM | 2310 nM | – | – | – | – | – | – | N#Cc1ccc2[nH]cc([C@H]3CC[C@H](N4CCc5cc(OCCCF)ccc5C4)CC3)c2c1 |
| 5670 nM | 140 | 6.16 nM | 772 nM | 366 nM | 914 nM | – | – | – | – | – | – | N#Cc1ccc2[nH]cc([C@H]3CC[C@@H](N4CCc5cc(OCCCF)ccc5C4)CC3)c2c1 |
| – | – | – | – | – | – | Stable | 3.27 | 2.36 | Stable | – | 2.49 | N#Cc1ccc2[nH]cc([C@H]3CC[C@H](N4CCc5cc(OCCC[18F])ccc5C4)CC3)c2c1 |
| 2530 nM | 3.2 | 90.7 nM | 184 nM | 309 nM | 286 nM | – | – | – | – | – | – | N#Cc1ccc2[nH]cc([C@H]3CC[C@H](N4CCc5ccccc5C4)CC3)c2c1 |
| – | – | 0.73 nM | – | – | 2.03 nM | – | – | – | – | – | – | Cc1ccc(Sc2ccccc2CN(C)C)c(N)c1 |
| 13100 nM | 40.2 | 4.1 nM | 1020 nM | 370 nM | 165 nM | – | – | – | – | – | – | COc1ccc2c(c1)CCN([C@H]1CC[C@@H](c3c[nH]c4ccc(C#N)cc43)CC1)C2 |
